# According to ChEMBL document CHEMBL1155347, “Synthesis and antimicrobial activities of novel quinoline derivatives carrying 1,2,4-triazole moiety” (2009):
# Experiments:
# Assay type in all cases: functional
# [1] = system: Aspergillus fumigatus; assay: Antifungal activity against Aspergillus fumigatus NCIM 902 at MIC after 3 to 4 days by agar well diffusion method
# In short: (§1)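 Sabouraud agar (peptone, D-glucose, agar; pH 5.7) seeded with spore suspension made by transferring a loopful of fungus to 3 mL normal saline. Excess decanted, plates dried 1 h at 37 °C. Compounds in DMSO at MIC added to punched wells; DMSO control. Triplicate plates kept 3–4 days at 37 °C.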
# [2] = system: Staphylococcus aureus; assay: Antibacterial activity against Staphylococcus aureus ATCC 25923 after 16 to 18 hrs by serial plate dilution method
# In short: (§2)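 Drug serially diluted in Mueller–Hinton broth in tubes, adjusted to pH 5.0 with phosphate buffer. Inoculated with standardized bacterial suspension and incubated 16–18 h at 37 °C. MIC taken as lowest concentration with no visible growth.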
# [3] = system: Escherichia coli; assay: Antibacterial activity against Escherichia coli ATCC 25922 after 16 to 18 hrs by serial plate dilution method; in short: as §2
# [4] = system: Pseudomonas aeruginosa; assay: Antibacterial activity against Pseudomonas aeruginosa ATCC 27853 after 16 to 18 hrs by serial plate dilution method; in short: as §2
# [5] = system: Klebsiella pneumoniae; assay: Antibacterial activity against recultured Klebsiella pneumoniae after 16 to 18 hrs by serial plate dilution method; in short: as §2
# [6] = system: Staphylococcus aureus; assay: Antibacterial activity against Staphylococcus aureus ATCC 25923 at MIC after 3 to 4 days by agar well diffusion method
# [7] = system: Escherichia coli; assay: Antibacterial activity against Escherichia coli ATCC 25922 at MIC after 3 to 4 days by agar well diffusion method
# [8] = system: Pseudomonas aeruginosa; assay: Antibacterial activity against Pseudomonas aeruginosa ATCC 27853 at MIC after 3 to 4 days by agar well diffusion method
# [9] = system: Klebsiella pneumoniae; assay: Antibacterial activity against recultured Klebsiella pneumoniae at MIC after 3 to 4 days by agar well diffusion method
# [10] = system: Talaromyces marneffei; assay: Antifungal activity against recultured Penicillium marneffei by serial plate dilution method
# [11] = system: Trichophyton mentagrophytes; assay: Antifungal activity against recultured Trichophyton mentagrophytes by serial plate dilution method
# [12] = system: Aspergillus flavus; assay: Antifungal activity against Aspergillus flavus NCIM 524 by serial plate dilution method
# [13] = system: Aspergillus fumigatus; assay: Antifungal activity against Aspergillus fumigatus NCIM 902 by serial plate dilution method
# [14] = system: Talaromyces marneffei; assay: Antifungal activity against recultured Penicillium marneffei at MIC after 3 to 4 days by agar well diffusion method; in short: as §1
# [15] = system: Trichophyton mentagrophytes; assay: Antifungal activity against recultured Trichophyton mentagrophytes at MIC after 3 to 4 days by agar well diffusion method; in short: as §1
# [16] = system: Aspergillus flavus; assay: Antifungal activity against Aspergillus flavus NCIM 524 at MIC after 3 to 4 days by agar well diffusion method; in short: as §1
SMILES,MIC [2],MIC [3],MIC [4],MIC [5],MIC [10],MIC [11],MIC [12],MIC [13],inhibition zone (IZ) [1],inhibition zone (IZ) [6],inhibition zone (IZ) [7],inhibition zone (IZ) [8],inhibition zone (IZ) [9],inhibition zone (IZ) [14],inhibition zone (IZ) [15],inhibition zone (IZ) [16]
CC(C)(C)CCNc1c(-c2nnc(S)n2Cc2ccccc2)cnc2c(C(F)(F)F)cccc12,12.5 µg/mL,12.5 µg/mL,12.5 µg/mL,12.5 µg/mL,12.5 µg/mL,12.5 µg/mL,12.5 µg/mL,12.5 µg/mL,10 mm,10 mm,16 mm,10 mm,12 mm,10 mm,16 mm,10 mm
COCCn1c(S)nnc1-c1cnc2c(C(F)(F)F)cccc2c1N1CCN(C2CCCCC2)CC1,50 µg/mL,6.25 µg/mL,50 µg/mL,50 µg/mL,50 µg/mL,6.25 µg/mL,50 µg/mL,50 µg/mL,<10 mm,<10 mm,20 mm,<10 mm,<10 mm,<10 mm,20 mm,<10 mm
FC(F)(F)c1cccc2c(NC3CCCCC3)c(-c3nnc(S)n3Cc3ccccc3)cnc12,12.5 µg/mL,12.5 µg/mL,12.5 µg/mL,12.5 µg/mL,12.5 µg/mL,12.5 µg/mL,12.5 µg/mL,12.5 µg/mL,10 mm,10 mm,16 mm,10 mm,12 mm,10 mm,16 mm,10 mm
CCN1CCN(c2c(-c3nnc(S)n3CCOC)cnc3c(C(F)(F)F)cccc23)CC1,50 µg/mL,6.25 µg/mL,50 µg/mL,50 µg/mL,50 µg/mL,6.25 µg/mL,50 µg/mL,50 µg/mL,<10 mm,<10 mm,20 mm,<10 mm,<10 mm,<10 mm,20 mm,<10 mm
FC(F)(F)c1cccc2c(Cl)c(-c3nnc(S)n3Cc3ccccc3)cnc12,50 µg/mL,50 µg/mL,50 µg/mL,50 µg/mL,50 µg/mL,50 µg/mL,50 µg/mL,50 µg/mL,<10 mm,<10 mm,<10 mm,<10 mm,<10 mm,<10 mm,<10 mm,<10 mm
Oc1c(-c2nnc(S)n2Cc2ccccc2)cnc2c(C(F)(F)F)cccc12,50 µg/mL,50 µg/mL,50 µg/mL,50 µg/mL,50 µg/mL,50 µg/mL,50 µg/mL,50 µg/mL,<10 mm,<10 mm,<10 mm,<10 mm,<10 mm,<10 mm,<10 mm,<10 mm
COCCn1c(S)nnc1-c1cnc2c(C(F)(F)F)cccc2c1N1CCC(CCCO)CC1,6.25 µg/mL,6.25 µg/mL,50 µg/mL,50 µg/mL,50 µg/mL,50 µg/mL,50 µg/mL,50 µg/mL,<10 mm,16 mm,20 mm,<10 mm,<10 mm,<10 mm,<10 mm,<10 mm
COCCn1c(S)nnc1-c1cnc2c(C(F)(F)F)cccc2c1Cl,12.5 µg/mL,6.25 µg/mL,12.5 µg/mL,12.5 µg/mL,12.5 µg/mL,12.5 µg/mL,12.5 µg/mL,12.5 µg/mL,10 mm,10 mm,16 mm,10 mm,12 mm,10 mm,10 mm,10 mm
OCCCC1CCN(c2c(-c3nnc(S)n3Cc3ccccc3)cnc3c(C(F)(F)F)cccc23)CC1,12.5 µg/mL,12.5 µg/mL,12.5 µg/mL,12.5 µg/mL,12.5 µg/mL,12.5 µg/mL,12.5 µg/mL,12.5 µg/mL,10 mm,10 mm,16 mm,10 mm,12 mm,10 mm,16 mm,10 mm
O=C(O)c1cn(C2CC2)c2cc(N3CCNCC3)c(F)cc2c1=O [CIPROFLOXACIN],–,–,–,6.25 µg/mL,–,–,–,–,–,22 mm,30 mm,25 mm,23 mm,–,–,–

# Second part, led by results:
MIC [2],MIC [3],MIC [4],MIC [5],MIC [10],MIC [11],MIC [12],MIC [13],SMILES,inhibition zone (IZ) [1],inhibition zone (IZ) [6],inhibition zone (IZ) [7],inhibition zone (IZ) [8],inhibition zone (IZ) [9],inhibition zone (IZ) [14],inhibition zone (IZ) [15],inhibition zone (IZ) [16]
50 µg/mL,6.25 µg/mL,50 µg/mL,50 µg/mL,50 µg/mL,50 µg/mL,50 µg/mL,50 µg/mL,FC(F)(F)c1cccc2c(N3CCN(C4CCCCC4)CC3)c(-c3nnc(S)n3-c3ccccc3)cnc12,<10 mm,<10 mm,20 mm,<10 mm,<10 mm,<10 mm,<10 mm,<10 mm
6.25 µg/mL,12.5 µg/mL,50 µg/mL,50 µg/mL,50 µg/mL,50 µg/mL,50 µg/mL,50 µg/mL,OCCCC1CCN(c2c(-c3nnc(S)n3-c3ccccc3)cnc3c(C(F)(F)F)cccc23)CC1,<10 mm,16 mm,16 mm,<10 mm,<10 mm,<10 mm,<10 mm,<10 mm
6.25 µg/mL,50 µg/mL,50 µg/mL,50 µg/mL,50 µg/mL,50 µg/mL,50 µg/mL,50 µg/mL,FC(F)(F)c1cccc2c(N3CCN(C4CCCCC4)CC3)c(-c3nnc(S)n3Cc3ccccc3)cnc12,<10 mm,16 mm,<10 mm,<10 mm,<10 mm,<10 mm,<10 mm,<10 mm
6.25 µg/mL,12.5 µg/mL,50 µg/mL,50 µg/mL,12.5 µg/mL,12.5 µg/mL,12.5 µg/mL,12.5 µg/mL,FC(F)(F)c1cccc2c(N3CCOCC3)c(-c3nnc(S)n3Cc3ccccc3)cnc12,10 mm,16 mm,16 mm,<10 mm,<10 mm,10 mm,16 mm,10 mm
50 µg/mL,6.25 µg/mL,50 µg/mL,50 µg/mL,50 µg/mL,50 µg/mL,50 µg/mL,50 µg/mL,NCCN1CCN(c2c(-c3nnc(S)n3Cc3ccccc3)cnc3c(C(F)(F)F)cccc23)CC1,<10 mm,<10 mm,20 mm,<10 mm,<10 mm,<10 mm,<10 mm,<10 mm
50 µg/mL,6.25 µg/mL,50 µg/mL,50 µg/mL,50 µg/mL,50 µg/mL,50 µg/mL,50 µg/mL,CC(C)N1CCN(c2c(-c3nnc(S)n3-c3ccccc3)cnc3c(C(F)(F)F)cccc23)CC1,<10 mm,<10 mm,20 mm,<10 mm,<10 mm,<10 mm,<10 mm,<10 mm
